From ChEMBL document CHEMBL1138117, “Hybrid antibacterials. DNA polymerase-topoisomerase inhibitors” (J Med Chem, 2006)
≈ marks a conversion by molar mass, not a printed value.

Key:
Bacillus subtilis = assay: Antibacterial activity against Bacillus subtilis BD54; type: functional
Enterococcus faecium [1] = assay: Antibacterial activity against Enterococcus faecium 19434; type: functional
Mus musculus = assay: Effect on survival of mice after ip infection with Staphylococcus aureus Smith; type: functional
Outline: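 Male Swiss-Webster mice (20–24 g) were given 10⁸ CFU of log-phase S. aureus Smith ip, grown in LB at 37 °C and washed in cold broth. A single iv tail-vein dose was given in DCP vehicle (10% DMA, 10% Cremophor EL in PBS, pH 9.5; 5 mL/kg) 15 min post-infection. Survival was scored at 72 h and ED50 derived.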

Enterococcus faecalis = assay: Antibacterial activity against Enterococcus faecalis 29212; type: functional
Enterococcus faecium [2] = assay: Antibacterial activity against Vancomycin resistant Enterococcus faecium VRE 700802; type: functional
Escherichia coli = assay: Antibacterial activity against Escherichia coli J53; type: functional
Staphylococcus aureus [3] = assay: Antibacterial activity against methicillin resistant Staphylococcus aureus MRSA 1094; type: functional
[4] = target: DNA polymerase III PolC-type (Bacillus subtilis (strain 168), UniProt P13267); assay: Binding affinity to Bacillus subtilis DNA polymerase3C
Chain of DNA polymerase III PolC-type (P13267 whole entry, the tested form may be a part): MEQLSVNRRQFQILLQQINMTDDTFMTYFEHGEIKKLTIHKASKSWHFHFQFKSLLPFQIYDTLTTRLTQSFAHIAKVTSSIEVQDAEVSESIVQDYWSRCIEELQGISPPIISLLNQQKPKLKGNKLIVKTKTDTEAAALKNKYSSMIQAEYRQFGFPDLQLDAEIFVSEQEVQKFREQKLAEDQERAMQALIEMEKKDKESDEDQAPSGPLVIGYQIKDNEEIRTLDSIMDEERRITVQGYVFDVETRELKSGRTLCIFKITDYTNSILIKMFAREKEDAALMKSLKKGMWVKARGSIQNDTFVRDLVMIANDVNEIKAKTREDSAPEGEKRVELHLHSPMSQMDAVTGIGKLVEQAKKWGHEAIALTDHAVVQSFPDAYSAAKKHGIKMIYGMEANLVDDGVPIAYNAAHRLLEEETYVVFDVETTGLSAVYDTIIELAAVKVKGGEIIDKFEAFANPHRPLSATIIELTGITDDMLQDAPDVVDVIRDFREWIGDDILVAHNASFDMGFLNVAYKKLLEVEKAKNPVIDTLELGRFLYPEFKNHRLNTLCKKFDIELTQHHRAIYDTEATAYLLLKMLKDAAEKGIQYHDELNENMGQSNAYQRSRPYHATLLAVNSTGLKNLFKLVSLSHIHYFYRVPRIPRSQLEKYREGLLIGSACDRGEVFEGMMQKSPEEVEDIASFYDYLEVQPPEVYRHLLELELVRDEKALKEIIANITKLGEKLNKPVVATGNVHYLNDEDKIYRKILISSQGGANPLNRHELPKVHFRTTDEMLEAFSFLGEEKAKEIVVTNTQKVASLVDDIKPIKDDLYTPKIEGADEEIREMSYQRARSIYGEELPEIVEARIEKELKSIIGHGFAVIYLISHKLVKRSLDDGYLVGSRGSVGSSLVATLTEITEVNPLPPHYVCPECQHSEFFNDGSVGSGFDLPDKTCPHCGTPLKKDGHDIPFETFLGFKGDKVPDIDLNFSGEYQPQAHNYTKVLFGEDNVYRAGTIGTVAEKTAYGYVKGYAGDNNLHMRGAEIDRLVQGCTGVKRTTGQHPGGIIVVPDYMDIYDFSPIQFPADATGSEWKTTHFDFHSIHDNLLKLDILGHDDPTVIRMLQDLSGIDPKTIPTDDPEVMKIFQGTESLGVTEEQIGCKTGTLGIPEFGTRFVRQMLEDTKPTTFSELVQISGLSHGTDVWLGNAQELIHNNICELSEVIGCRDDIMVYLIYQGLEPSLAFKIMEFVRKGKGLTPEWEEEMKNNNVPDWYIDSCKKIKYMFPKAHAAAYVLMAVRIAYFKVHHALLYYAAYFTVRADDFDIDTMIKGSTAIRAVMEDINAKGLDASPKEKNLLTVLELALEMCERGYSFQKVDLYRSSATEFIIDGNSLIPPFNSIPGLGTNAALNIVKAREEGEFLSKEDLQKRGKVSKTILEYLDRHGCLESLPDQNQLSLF
Outline: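 Homogeneous recombinant B. subtilis pol IIIC was assayed in 96-well format on activated calf thymus DNA. Apparent Ki values were determined in a truncated assay lacking the competitor dGTP.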

Staphylococcus aureus [5] = assay: Antibacterial activity against Staphylococcus aureus 25293; type: functional
Staphylococcus aureus [6] = assay: Antibacterial activity against Staphylococcus aureus smith; type: functional
[7] = system: DNA gyrase (Bacillus subtilis); assay: Inhibition of Bacillus subtilis gyrase activity

Row | Structure (SMILES) | MIC (Bacillus subtilis) | MIC (Enterococcus faecium [1]) | ED50 (Mus musculus) | MIC (Enterococcus faecalis) | MIC (Enterococcus faecium [2]) | MIC (Escherichia coli) | MIC (Staphylococcus aureus [3]) | Ki ([4]; read-out: Ki) | MIC (Staphylococcus aureus [5]) | MIC (Staphylococcus aureus [6]) | IC50 [7] | Ki [4]
1 | CCc1cc(Nc2cc(=O)n(CCCCN3CCN(c4c(F)cc5c(=O)c(C(=O)O)cn(C6CC6)c5c4F)CC3CO)c(=O)[nH]2)ccc1C (centres undefined) | 0.625 µg/mL (≈ 0.921 µM) | 2.5 µg/mL (≈ 3.68 µM) | 35 mg/kg | 2.5 µg/mL (≈ 3.68 µM) | 2.5 µg/mL (≈ 3.68 µM) | > 40 µg/mL | 5 µg/mL (≈ 7.37 µM) |  |  |  |  | 
2 | CCc1cc(Nc2cc(=O)n(CCCCN3CCN(c4cc5c(cc4F)c(=O)c(C(=O)O)cn5-c4ccc(F)cc4F)CC3)c(=O)[nH]2)ccc1C | 0.313 µg/mL (≈ 0.445 µM) | 1.25 µg/mL (≈ 1.78 µM) | 27 mg/kg | 1.25 µg/mL (≈ 1.78 µM) | 1.25 µg/mL (≈ 1.78 µM) | > 40 µg/mL |  |  |  |  |  | 
3 | CCc1cc(Nc2cc(=O)n(CCCCN3CCN(c4cc5c(cc4F)c(=O)c(C(=O)O)cn5-c4ccc(F)cc4)CC3)c(=O)[nH]2)ccc1C | 0.156 µg/mL (≈ 0.228 µM) | 1.25 µg/mL (≈ 1.83 µM) |  | 0.625 µg/mL (≈ 0.913 µM) | 1.25 µg/mL (≈ 1.83 µM) | > 40 µg/mL | 2.5 µg/mL (≈ 3.65 µM) | 17 nM | 1.25 µg/mL (≈ 1.83 µM) | 0.625 µg/mL (≈ 0.913 µM) |  | 
4 | CCc1cc(Nc2cc(=O)n(CCCCN3CCN(c4cc5c(cc4F)c(=O)c(C(=O)O)cn5C4CC4)C[C@H]3C)c(=O)[nH]2)ccc1C | 0.313 µg/mL (≈ 0.485 µM) | 0.625 µg/mL (≈ 0.969 µM) | 20 mg/kg | 0.625 µg/mL (≈ 0.969 µM) | 0.625 µg/mL (≈ 0.969 µM) |  | 2.5 µg/mL (≈ 3.88 µM) |  |  |  |  | 
5 | CCc1cc(Nc2cc(=O)n(CCCCCN3CC4CCCN(c5cc6c(cc5F)c(=O)c(C(=O)O)cn6C5CC5)C4C3)c(=O)[nH]2)ccc1C (centres undefined) | 1.25 µg/mL (≈ 1.83 µM) | > 80 µg/mL |  | > 80 µg/mL |  | > 80 µg/mL | > 80 µg/mL | 41 nM | 2.5 µg/mL (≈ 3.65 µM) | 1.25 µg/mL (≈ 1.83 µM) |  | 
6 | Cc1ccc(Nc2cc(=O)n(CCCCN3CCN(c4cc5c(cc4F)c(=O)c(C(=O)O)cn5C4CC4)CC3)c(=O)[nH]2)cc1C | 0.313 µg/mL (≈ 0.508 µM) | 2.5 µg/mL (≈ 4.05 µM) |  | 2.5 µg/mL (≈ 4.05 µM) | 1.25 µg/mL (≈ 2.03 µM) | > 40 µg/mL | 5 µg/mL (≈ 8.11 µM) |  | 1.25 µg/mL (≈ 2.03 µM) | 0.625 µg/mL (≈ 1.01 µM) |  | 
7 | CCc1cc(Nc2cc(=O)n(CCCCCN3CC4OCCN(c5cc6c(cc5F)c(=O)c(C(=O)O)cn6C5CC5)C4C3)c(=O)[nH]2)ccc1C (centres undefined) | 0.625 µg/mL (≈ 0.91 µM) | > 80 µg/mL |  | 5 µg/mL (≈ 7.28 µM) | 10 µg/mL (≈ 14.6 µM) | 40 µg/mL (≈ 58.2 µM) | 5 µg/mL (≈ 7.28 µM) | 33 nM | 1.25 µg/mL (≈ 1.82 µM) | 0.625 µg/mL (≈ 0.91 µM) |  | 
8 | CCc1cc(Nc2cc(=O)n(CCCCN3CCN(c4cc5c(cc4F)c(=O)c(C(=O)O)cn5C4CC4)CC3C)c(=O)[nH]2)ccc1C (centres undefined) | 0.313 µg/mL (≈ 0.485 µM) | 1.25 µg/mL (≈ 1.94 µM) | 20 mg/kg | 1.25 µg/mL (≈ 1.94 µM) | 0.626 µg/mL (≈ 0.971 µM) | 40 µg/mL (≈ 62 µM) | 1.25 µg/mL (≈ 1.94 µM) | 26 nM |  |  |  | 
9 | CCc1cc(Nc2cc(=O)n(CCCCN3CCN(c4c(F)cc5c(=O)c(C(=O)O)cn(CC)c5c4F)CC3)c(=O)[nH]2)ccc1C | 0.313 µg/mL (≈ 0.492 µM) | 1.25 µg/mL (≈ 1.96 µM) |  | 1.25 µg/mL (≈ 1.96 µM) | 0.625 µg/mL (≈ 0.982 µM) | > 40 µg/mL |  |  |  |  |  | 
10 | CCc1cc(Nc2cc(=O)n(CCCCN3CCN(c4cc5c(cc4F)c(=O)c(C(=O)O)cn5C4CC4)C[C@@H]3C)c(=O)[nH]2)ccc1C |  | 1.25 µg/mL (≈ 1.94 µM) | 30 mg/kg | 0.625 µg/mL (≈ 0.969 µM) | 0.625 µg/mL (≈ 0.969 µM) | 40 µg/mL (≈ 62 µM) | 1.25 µg/mL (≈ 1.94 µM) |  | 1.25 µg/mL (≈ 1.94 µM) |  |  | 
11 | CCc1cc(Nc2cc(=O)n(CCCCO)c(=O)[nH]2)ccc1C | 1.25 µg/mL (≈ 3.94 µM) | 5 µg/mL (≈ 15.8 µM) |  | 5 µg/mL (≈ 15.8 µM) | 5 µg/mL (≈ 15.8 µM) | > 40 µg/mL | 5 µg/mL (≈ 15.8 µM) | 66 nM | 5 µg/mL (≈ 15.8 µM) | 5 µg/mL (≈ 15.8 µM) |  | 
12 | O=C(O)c1cn(C2CC2)c2cc(N3CCN(CCCCn4c(=O)cc(Nc5ccccc5)[nH]c4=O)CC3)c(F)cc2c1=O | 2.5 µg/mL (≈ 4.25 µM) | > 40 µg/mL |  | 10 µg/mL (≈ 17 µM) | 40 µg/mL (≈ 68 µM) | > 40 µg/mL | > 40 µg/mL | 29000 nM | 2.5 µg/mL (≈ 4.25 µM) | 2.5 µg/mL (≈ 4.25 µM) |  | 
13 | CCc1cc(Nc2cc(=O)n(CCCCN3CCN(c4c(F)cc5c(=O)c(C(=O)O)cn(C6CC6)c5c4Cl)CC3)c(=O)[nH]2)ccc1C | 0.078 µg/mL (≈ 0.117 µM) | 1.25 µg/mL (≈ 1.88 µM) |  | 0.625 µg/mL (≈ 0.94 µM) | 0.625 µg/mL (≈ 0.94 µM) | 20 µg/mL (≈ 30.1 µM) | 1.25 µg/mL (≈ 1.88 µM) | 10 nM | 0.313 µg/mL (≈ 0.471 µM) | 0.156 µg/mL (≈ 0.235 µM) |  | 
14 | CCc1cc(Nc2cc(=O)n(CCCCCN3CCN(c4cc5c(cc4F)c(=O)c(C(=O)O)cn5C4CC4)CC3)c(=O)[nH]2)ccc1C | 0.313 µg/mL (≈ 0.485 µM) | 1.25 µg/mL (≈ 1.94 µM) |  | 0.625 µg/mL (≈ 0.969 µM) | 1.25 µg/mL (≈ 1.94 µM) | > 40 µg/mL | 2.5 µg/mL (≈ 3.88 µM) | 19 nM | 1.25 µg/mL (≈ 1.94 µM) | 1.25 µg/mL (≈ 1.94 µM) |  | 
15 | CCc1cc(Nc2cc(=O)n(CCCCCN3CC4CCCN(c5cc6c(cc5F)c(=O)c(C(=O)O)cn6CC)C4C3)c(=O)[nH]2)ccc1C (centres undefined) | 2.5 µg/mL (≈ 3.72 µM) | 20 µg/mL (≈ 29.7 µM) |  | 10 µg/mL (≈ 14.9 µM) | 5 µg/mL (≈ 7.43 µM) | > 80 µg/mL | > 80 µg/mL | 37 nM | 10 µg/mL (≈ 14.9 µM) | 5 µg/mL (≈ 7.43 µM) |  | 
16 | CCc1cc(Nc2cc(=O)n(CCCCN3CCN(c4cc5c(cc4F)c(=O)c(C(=O)O)cn5CC)CC3)c(=O)[nH]2)ccc1C | 0.313 µg/mL (≈ 0.506 µM) | 0.625 µg/mL (≈ 1.01 µM) |  | 0.625 µg/mL (≈ 1.01 µM) | 0.625 µg/mL (≈ 1.01 µM) | > 40 µg/mL | 2.5 µg/mL (≈ 4.04 µM) |  | 1.25 µg/mL (≈ 2.02 µM) | 1.25 µg/mL (≈ 2.02 µM) |  | 
17 | CCc1cc(Nc2cc(=O)n(CCCCN3CCN(c4c(F)cc5c(=O)c(C(=O)O)cn(C6CC6)c5c4OC)CC3)c(=O)[nH]2)ccc1C | 0.156 µg/mL (≈ 0.236 µM) | 1.25 µg/mL (≈ 1.89 µM) | 25 mg/kg | 1.25 µg/mL (≈ 1.89 µM) | 0.625 µg/mL (≈ 0.946 µM) | > 40 µg/mL | 1.25 µg/mL (≈ 1.89 µM) | 14 nM | 0.625 µg/mL (≈ 0.946 µM) | 0.313 µg/mL (≈ 0.474 µM) |  | 
18 | CCc1cc(Nc2cc(=O)n(CCCCN3CCN(c4nc5c(cc4F)c(=O)c(C(=O)O)cn5CC)CC3)c(=O)[nH]2)ccc1C | 0.313 µg/mL (≈ 0.505 µM) | 1.25 µg/mL (≈ 2.02 µM) |  | 1.25 µg/mL (≈ 2.02 µM) | 0.625 µg/mL (≈ 1.01 µM) | > 40 µg/mL | 2.5 µg/mL (≈ 4.03 µM) |  |  |  |  | 
19 | CCc1cc(Nc2cc(=O)n(CCCCN3CCN(c4cc5c(cc4F)c(=O)c(C(=O)O)cn5C(C)(C)C)CC3)c(=O)[nH]2)ccc1C.Cl | 0.313 µg/mL | 1.25 µg/mL |  | 0.625 µg/mL | 1.25 µg/mL | > 40 µg/mL | 1.25 µg/mL | 13 nM | 0.625 µg/mL | 0.625 µg/mL |  | 
20 | O=C(O)c1cn(C2CC2)c2cc(N3CCNCC3)c(F)cc2c1=O [CIPROFLOXACIN] |  |  |  |  | 80 µg/mL (≈ 241 µM) | 0.313 µg/mL (≈ 0.945 µM) | 20 µg/mL (≈ 60.4 µM) |  | 0.313 µg/mL (≈ 0.945 µM) |  | 1.9 µg/mL (≈ 5.73 µM) | Not Active
21 | CC(=O)NC[C@H]1CN(c2ccc(N3CCOCC3)c(F)c2)C(=O)O1 [LINEZOLID] | 0.625 µg/mL (≈ 1.85 µM) | 2.5 µg/mL (≈ 7.41 µM) |  | 1.25 µg/mL (≈ 3.71 µM) | 1.25 µg/mL (≈ 3.71 µM) | > 80 µg/mL | 1.25 µg/mL (≈ 3.71 µM) |  | 1.25 µg/mL (≈ 3.71 µM) | 2.5 µg/mL (≈ 7.41 µM) |  | Not Active
22 | CCn1cc(C(=O)O)c(=O)c2ccc(C)nc21 [NALIDIXIC ACID] |  |  |  |  |  |  |  |  |  |  | 34.6 µg/mL (≈ 149 µM) | 
23 | CCn1cc(C(=O)O)c(=O)c2cc(F)c(N3CCNCC3)cc21 [NORFLOXACIN] | 0.313 µg/mL (≈ 0.98 µM) | 10 µg/mL (≈ 31.3 µM) |  | 2.5 µg/mL (≈ 7.83 µM) | 80 µg/mL (≈ 251 µM) | 1.25 µg/mL (≈ 3.91 µM) | 40 µg/mL (≈ 125 µM) |  |  |  |  | Not Active
24 | C[C@@H]1CN(c2c(F)c(N)c3c(=O)c(C(=O)O)cn(C4CC4)c3c2F)C[C@H](C)N1 [SPARFLOXACIN] | < 0.078 µg/mL | 1.25 µg/mL (≈ 3.19 µM) |  | 5 µg/mL (≈ 12.7 µM) | 80 µg/mL (≈ 204 µM) | < 0.078 µg/mL | 10 µg/mL (≈ 25.5 µM) |  | < 0.078 µg/mL | < 0.078 µg/mL | 0.4 µg/mL (≈ 1.02 µM) | Not Active
